Each block holds one molecule with its values, some of them ahead of it. Where a SMILES comes first, the peptide text is derived from it. Where no end group is shown, it is not given here. [ ]: non-standard residue; d: D form. The star is where a group is joined. pS = N[C@@H](COP(=O)(O)O)C(=O)O; Cbz = O=C(OCc1ccccc1)*
What was measured:
14-3-3γ [1] = target: T1, 14-3-3γ (Mus musculus, UniProt P61982); assay: Isothermal titration calorimetry; assay type: binding; conditions: ITC, 25 °C, pH 7.5, 3 independent experiments
T1 sequence (P61982 1-247): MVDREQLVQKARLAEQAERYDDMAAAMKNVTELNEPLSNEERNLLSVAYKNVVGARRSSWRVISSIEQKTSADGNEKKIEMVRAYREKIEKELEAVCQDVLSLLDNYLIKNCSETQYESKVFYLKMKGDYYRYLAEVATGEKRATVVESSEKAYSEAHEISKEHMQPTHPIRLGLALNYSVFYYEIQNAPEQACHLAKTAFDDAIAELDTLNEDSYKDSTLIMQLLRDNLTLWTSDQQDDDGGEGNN
Procedure, shortened: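 Mouse 14-3-3γ was expressed in E. coli as a GST fusion and purified on glutathione resin. The tag was cut with 3C protease, then the protein was polished by anion exchange and Superdex 200. TLE6 phosphopeptides were titrated into 14-3-3γ (e.g., 1.3 mM peptide into 50 μM protein). Data were corrected for dilution heat and curve-fitted for Kd. Three independent titrations, mean ± S.D.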

mouse 14-3-3γ = assay: 14-3-3γ degradation, immunoblotting in HEK-293F cells; assay type: cell-based
14-3-3γ [2] = target: 14-3-3γ (UniProt P61982); assay: anti-Flag; conditions: reference: wild-type TLE6
Mouse zygotes = assay: Early embryonic development of zygotes with PKA inhibitor; assay type: cell-based; conditions: H89 20 μM, commencing from 72 h pHCGi
SCMC = assay: Strep pull-down of 14-3-3 paralogs; assay type: binding, mouse; conditions: Strep-Tactin pull-down, purified SCMC and 14-3-3 paralogs, SDS-PAGE
Procedure, shortened: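 SCMC was expressed in Sf9 cells for 60 h at 27 °C: His-MATER 1–1059, Strep-TLE6 48–581, Strep-FLOPED 1–164, Strep-FILIA 1–124 or 1–256. It was purified by Ni-NTA, anion exchange and Superose 6. GST-14-3-3 paralogs came from E. coli, were 3C-cleaved, and went through anion exchange and Superdex 200. Proteins were mixed with SCMC or buffer control and captured on Strep-Tactin at 4 °C. Washes contained 0.5% NP-40 and elution used 50 mM biotin. Read-out was SDS-PAGE/immunoblot.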

[3] = target: His-tagged 14-3-3γ (mouse) (UniProt P61982); assay: ITC

Molecule: CC(C)C[C@@H](C=O)NC(=O)[C@H](CC(C)C)NC(=O)[C@H](CC(C)C)NC(=O)OCc1ccccc1 [MG132] (Cbz-Leu-Leu-Leu-aldehyde)
decrease in the protein level of 14-3-3γ (mouse 14-3-3γ; MG132 20 μM with cycloheximide 100 μg/ml): effectively rescued

Molecule: TLE6 (from UniProt Q9WVB3) S139A
binding against the reference (14-3-3γ [2]; sites S139): weaker

Molecule: O=S(=O)(NCCNC/C=C/c1ccc(Br)cc1)c1cccc2cnccc12 [H89]
progression of early embryonic development (Mouse zygotes): markedly retarded

Molecule: C[C@@H]1C[C@@H]([C@H](O)CC2CC(=O)NC(=O)C2)C(=O)[C@@H](C)C1 [cycloheximide]
level of exogenous mouse 14-3-3γ (mouse 14-3-3γ; cycloheximide 100 μg/ml): gradually degraded

Molecule: 14-3-3γ: mouse 14-3-3 paralog γ (1–247 aa)
binding to the SCMC (SCMC): most potent binding partner

Molecule: QPRHRN[pS]LSDSA [TLE6 (203–214) pS209 phosphopeptide]
Kd [3]: 315 µM

Continued, values first:

binding to 14-3-3γ (in words) (14-3-3γ [1]): cannot bind to 14-3-3γ
Molecule: TLE6 (133–144): wild-type TLE6 peptide, residues 133–144 (TRRRFLSESDEL)

binding to 14-3-3γ (in words) (14-3-3γ [1]): cannot bind to 14-3-3γ
Molecule: TLE6 (203–214): wild-type TLE6 peptide, residues 203–214 (QPRHRNSLSDSA)

binding to 14-3-3γ (in words) (14-3-3γ [1]): cannot bind to 14-3-3γ
Molecule: TLE6 (217–228) pS223: phosphopeptide of TLE6 residues 217–228 carrying phosphorylated Ser223 (FLIKSP[pS]ALLDY)

binding against the reference (14-3-3γ [2]; sites S209): weaker
Molecule: TLE6 (from UniProt Q9WVB3) S209A

Kd [3]: 55.8 µM
Molecule: TRRRFL[pS]ESDEL [TLE6 (133–144) pS139 phosphopeptide]

— PMC11480350 (Nature Communications, 2024)
